Test results taken from ChEMBL document CHEMBL1147721, “Identification of new diamine scaffolds with activity against Mycobacterium tuberculosis” (J Med Chem, 2006).
pIC50: −log10 of the molar value. Values after ≈ are worked out from the molar mass of the structure shown. Active and inactive are the calls of the source. The rule behind the calls is not given here.

Key:
[1] = system: Mycobacterium tuberculosis; experiment: Antimycobacterial activity against Mycobacterium tuberculosis by broth microdilution assay; assay type: functional
Outline: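 MIC by broth microdilution against M. tuberculosis. Library mixtures were screened unpurified, and active wells were deconvoluted and re-tested as individual compounds. Purified compounds (≥95%) were tested from 10 mM methanol stocks. INH, rifampicin and EMB were controls.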

HepG2 [2] = experiment: Cytotoxicity against human HepG2 cell line by MTS assay; assay type: functional, cell-based
HepG2 [3] = experiment: Selectivity index, IC50 for human HepG2 cell line/MIC for Mycobacterium tuberculosis; assay type: functional
Outline: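 SI = IC50/MIC: HepG2 IC50 from the MTS assay divided by the M. tuberculosis MIC from broth microdilution.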

[4] = system: Mycobacterium tuberculosis; experiment: Antimycobacterial activity against recombinant Mycobacterium tuberculosis containing Rv0341 promoter by luciferase assay; assay type: functional; set-up: concentration or dose not given beside the values
Outline: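 Recombinant M. tuberculosis carrying the Rv0341 promoter fused to firefly luciferase was treated and luminescence read. Activity is given as percent of EMB activity (EMB = 100%). In screening, luminescence above 1.5-fold the untreated background counted as active.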

Mus musculus = experiment: Reduction in body weight of C3H mouse infected with 10^6 CFU of Mycobacterium tuberculosis H37Rv at 10 mg/kg, po after 20 days; assay type: functional; set-up: scale not given: the % may be the effect or the level left
Outline: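 Rapid-progression model: C3H mice infected iv with 10^6 CFU M. tuberculosis H37Rv. Oral gavage at 10 mg/kg daily (dose not optimised) started day 7 and ran 10 days. Body weight was monitored from day 0, 6 mice per group. Controls were uninfected, infected untreated, and INH 25 mg/kg.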

[5] = system: Mycobacterium tuberculosis; experiment: Reduction in CFU in C57BL/6 mouse infected with 10^5 CFU of Mycobacterium tuberculosis H37Rv at 10 mg/kg after 20 days; assay type: functional
Outline: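 Low-dose chronic TB mouse model with M. tuberculosis H37Rv. Treatment began 20 days after infection: 10 mg/kg daily by oral gavage, 5 days/week for four weeks. INH 25 mg/kg was the positive control. Organ CFU were compared with infected untreated mice.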

SMILES	MIC [1] [µM]	pIC50 (HepG2 [2])	Selectivity index (HepG2 [3])	Activity [4]	Activity (Mus musculus) [%]	Log10 cfu [5]
CC1(C)C2CC=C(CN3CCN(Cc4ccccc4)CC3)C1C2 (stereo not drawn)	6.25 (≈ 1.94 µg/mL)	4.19	10	inactive		
c1ccc(COc2ccc(CN3CCCN(Cc4ccc(OCc5ccccc5)cc4)CC3)cc2)cc1	3.13 (≈ 1.54 µg/mL)	4.25	18	inactive		
COc1ccccc1CN1CCN(C(c2ccccc2)c2ccc(Cl)cc2)CC1 (stereo not drawn)	6.25 (≈ 2.54 µg/mL)	4.19	10	inactive		
COc1ccccc1CN1CCCN(Cc2ccccc2OC)CC1	6.25 (≈ 2.13 µg/mL)		17	138%		
CCOc1ccccc1CN1CCCN(Cc2ccccc2OCC)CC1	1.56 (≈ 0.575 µg/mL)	4.15	46	70%	21	
C1CN(C2C3CC4CC(C3)CC2C4)CCN(C2C3CC4CC(C3)CC2C4)C1 (stereo not drawn)	1.56 (≈ 0.575 µg/mL)		84.6	126%	12	0.7
C=C(C)[C@@H]1CC=C(CN2CCCN(CC3=CC[C@@H](C(=C)C)CC3)CC2)CC1	6.25 (≈ 2.3 µg/mL)	4.09	13	inactive		
Fc1ccc(N2CCN(C3CCC4CCCCC4C3)CC2)cc1 (stereo not drawn)	12.5 (≈ 3.96 µg/mL)	4.07	7	157%		
Clc1ccc(C(c2ccccc2)N2CCN(C3CCC4CCCCC4C3)CC2)cc1 (stereo not drawn)	6.25 (≈ 2.64 µg/mL)	4.33	8	inactive		
c1ccc(COc2ccc(CN3CCN(Cc4ccccc4)CC3)cc2)cc1	6.25 (≈ 2.33 µg/mL)	4.27	9	inactive	12	1
CC1(C)C2CC=C(CN3CCCN(CC4=CCC5CC4C5(C)C)CC3)C1C2	3.13 (≈ 1.15 µg/mL)		35	113%		
C=C(C)[C@@H]1CC=C(CN2CCN(Cc3ccccc3)CC2)CC1	3.13 (≈ 0.972 µg/mL)	4.22	19	inactive		
Fc1ccccc1N1CCN(C2CCC3CCCCC3C2)CC1 (stereo not drawn)	12.5 (≈ 3.96 µg/mL)	4.15	6	145%		
C1CCC2CC(N3CCCN(C4CCC5CCCCC5C4)CC3)CCC2C1 (mixture of isomers)	1.56	4.27	35	127%		
C1CCCC(N2CCCN(C3CCCCCCC3)CC2)CCC1	1.56 (≈ 0.5 µg/mL)	4.13	47	81%		
NNC(=O)c1ccncc1 [ISONIAZID]						3.5
